Experimental findings from ChEMBL document CHEMBL1123930, “Structure-activity relationships among di- and tetramine disulfides related to benextramine” (1987) are described below.

Structures are written as SMILES. Active and inactive are the calls of the source. The rule behind the calls is not given here.

Holding throughout (assay type): functional
For assay [1], the target named is Adrenergic receptor alpha (Rattus norvegicus) (UniProt P15823+P23944+P43140+P22086+P19328+P22909). Briefly: Irreversible inhibition against Norepinephrine (NE)-induced response in rat vas deferens with benextramine (BHC) as standard at a concentration of 2 x 10e-5 M. The method, boiled down:
(§1)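 Rat vas deferens tissues were held at 32 °C under 95% O2/5% CO2 at 0.50 g loading tension, with contractions recorded by force transducer. After 1 h equilibration and a medium change, antagonist was incubated for 30 min, then drained and washed out for 30 min. Cumulative NE concentration-response curves followed. The fall in maximal response, as percent of control, is reported as mean ± SEM of five experiments.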

The species entered for assay [2] is Rattus norvegicus. Briefly: Irreversible inhibition against Norepinephrine (NE)-induced response in rat vas deferens with benextramine (BHC) as standard at a concentration of 10e-4 M. The procedure, abridged:
as §1

The species named for assay [3] is Rattus norvegicus. Briefly: Irreversible inhibition against Norepinephrine (NE)-induced response in rat vas deferens with benextramine (BHC) as standard at a concentration of 2 x 10e-5 M; Inactive. The method, boiled down: as §1
The species entered for assay [4] is Rattus norvegicus. Briefly: Irreversible inhibition against Norepinephrine (NE)-induced response in rat vas deferens with benextramine (BHC) as standard at a concentration of 10e-4 M; Inactive. The procedure, abridged: as §1
The species entered for assay [5] is Rattus norvegicus. Briefly: Irreversible inhibition against Norepinephrine (NE)-induced response in rat vas deferens with benextramine (BHC) as standard at a concentration of 6 x 10e-6 M. The method, boiled down: as §1

The inhibition is the relative decrease from the control value, in per cent.

In assay [1], `CN(CCCCCCN1CCCC1)CCSSCCN(C)CCCCCCN1CCCC1` returned an inhibition of 41%.
The same measure, in the same setting: the result for `COc1ccc(C(O)CNCCCCCCNCCSSCCNCCCCCCNCC(O)c2ccc(OC)cc2)cc1` (stereo not given) reads 81%; that for `COc1ccccc1COCCCCCCNCCSSCCNCCCCCCOCc1ccccc1OC`, 58%.
On the same count and under the same terms, as for `C(CCCN1CCCC1)CCNCCSSCCNCCCCCCN1CCCC1`, the figure is 98%; as for `c1ccc(CNCCCCCCOCCSSCCOCCCCCCNCc2ccccc2)cc1`, 32%.
In the assay filed under Rattus norvegicus [2], `c1ccc2c(c1)CCN(CCCCCCNCCSSCCNCCCCCCN1CCc3ccccc3C1)C2` showed an inhibition at 100 µM of 66%. The inhibition result in the assay listed under Rattus norvegicus [3] was “inactive”.
As to `CCN(CC)CCSSCCN(CC)CC`, the inhibition result in the assay listed under Rattus norvegicus [4] and in the assay listed under Rattus norvegicus [3] was “inactive” in each case.
`COc1cc(C(O)CNCCCCCCNCCSSCCNCCCCCCNCC(O)c2cc(OC)c(OC)c(OC)c2)cc(OC)c1OC` (stereo not given) came in with an inhibition in assay [1] of 98%.
As to `c1ccc2c(c1)OCC(CNCCCCCCNCCSSCCNCCCCCCNCC1COc3ccccc3O1)O2` (stereo not given), the inhibition at 100 µM in the assay listed under Rattus norvegicus [2] was found to be 53%. For the same compound, the inhibition entry in the assay filed under Rattus norvegicus [3] was “inactive”.
As to `CN(CCCCCCN1CCCCC1)CCSSCCN(C)CCCCCCN1CCCCC1`, the inhibition in assay [1] came to 34%.
Same read-out and setting: the result for `COc1ccccc1C(O)CNCCCCCCNCCSSCCNCCCCCCNCC(O)c1ccccc1OC` (stereo not given) reads 82%.
In the assay listed under Rattus norvegicus [2], `c1ccc2c(c1)CN(CCCCCCNCCSSCCNCCCCCCN1COc3ccccc3C1)CO2` gave an inhibition at 100 µM of 34%. In addition, in the assay listed under Rattus norvegicus [3], the inhibition entry is “inactive”.
The compound `NC(CCCCCNCCSSCCNCCCCCC(N)Cc1ccccc1)Cc1ccccc1` (stereo not given) showed an inhibition in assay [1] of 57%.
As to `O=C(Cc1ccccc1)NCCCCCCNCCSSCCNCCCCCCNC(=O)Cc1ccccc1`, in assay [1], the inhibition amounted to 44%.
`Oc1ccc(C(O)CNCCCCCCNCCSSCCNCCCCCCNCC(O)c2ccc(O)c(O)c2)cc1O` (stereo not given): the inhibition in assay [1] was 92%.
Take `CN(CCCCCCNCc1ccccc1N)CCSSCCN(C)CCCCCCNCc1ccccc1N`: in the assay listed under Rattus norvegicus [2], the inhibition at 100 µM is 38%. Further, in the assay listed under Rattus norvegicus [3], the inhibition entry was “inactive”.
`Cn1ccc(CNCCCCCCNCCSSCCNCCCCCCNCc2ccn(C)c2)c1` had an inhibition in assay [1] of 100%. In the assay filed under Rattus norvegicus [5], the inhibition at 6 µM worked out at 54%.
`OC(CNCCCCCCNCCSSCCNCCCCCCNCC(O)c1ccc2c(c1)OCO2)c1ccc2c(c1)OCO2` (stereo not given): the inhibition in assay [1] was 43%.
Compound `COc1ccc(C(O)CNCCCCCCNCCSSCCNCCCCCCNCC(O)c2ccc(OC)c(OC)c2)cc1OC` (stereo not given) yielded an inhibition in assay [1] of 87%.
As to `CC(C)(C)NCCSSCCNC(C)(C)C`, the inhibition result in the assay filed under Rattus norvegicus [4] and in the assay filed under Rattus norvegicus [3] was “inactive” each time.
Consider `C1CCN(CCSSCCN2CCCCC2)CC1`, for which the inhibition result in the assay listed under Rattus norvegicus [4] and in the assay filed under Rattus norvegicus [3] was “inactive” throughout.
`OC(CNCCCCCCNCCSSCCNCCCCCCNCC(O)c1ccccc1)c1ccccc1` (stereo not given) registered an inhibition at 100 µM in the assay filed under Rattus norvegicus [2] of 40%. In addition, in assay [1], the inhibition is 13%.
In turn, `c1csc(CNCCCCCCNCCSSCCNCCCCCCNCc2cccs2)c1` had an inhibition in assay [1] of 70%.
In turn, `c1ccc2c(c1)OC[C@H](CNCCCCCCNCCSSCCNCCCCCCNC[C@H]1COc3ccccc3O1)O2` came in with an inhibition at 100 µM in the assay filed under Rattus norvegicus [2] of 79%. Moreover, in the assay filed under Rattus norvegicus [3], the inhibition result was “inactive”.
With `COc1ccccc1CNCCCCCCNCCSSCCNCCCCCCNCc1ccccc1OC` [BENEXTRAMINE], in assay [1], the inhibition was found to be 100%. In addition, the inhibition at 6 µM in the assay filed under Rattus norvegicus [5] is 35%.
Taken in the same sequence, the figures for `C(CCCN1CCCCC1)CCNCCSSCCNCCCCCCN1CCCCC1` were 100% and 56%.
Compound `COc1ccccc1CNCCCCCCOCCSSCCOCCCCCCNCc1ccccc1OC` returned an inhibition in assay [1] of 36%.
In the case of `Nc1ccccc1C(=O)NCCCCCCNCCSSCCNCCCCCCNC(=O)c1ccccc1N`, the inhibition at 100 µM in the assay listed under Rattus norvegicus [2] is 55%. Besides, the inhibition entry in the assay listed under Rattus norvegicus [3] is “inactive”.
`c1ccc(COCCCCCCNCCSSCCNCCCCCCOCc2ccccc2)cc1` gave an inhibition in assay [1] of 60%.
In the case of `c1ccc2c(c1)OC[C@@H](CNCCCCCCNCCSSCCNCCCCCCNC[C@@H]1COc3ccccc3O1)O2`, at 100 µM the inhibition in the assay listed under Rattus norvegicus [2] was 68%. For the same compound, the inhibition result in the assay filed under Rattus norvegicus [3] was “inactive”.
Regarding `c1coc(CNCCCCCCNCCSSCCNCCCCCCNCc2ccco2)c1`, in assay [1], the inhibition was 100%. For the same compound, 6 µM produced 79% inhibition in the assay filed under Rattus norvegicus [5].
On to `c1ccc2c(c1)CCN2CCCCCCNCCSSCCNCCCCCCN1CCc2ccccc21`, for which, in assay [1], the inhibition amounted to 37%.
For the compound `c1ccc(CCNCCCCCCNCCSSCCNCCCCCCNCCc2ccccc2)cc1`, the inhibition at 100 µM in the assay filed under Rattus norvegicus [2] was 32%. For the same compound, in the assay filed under Rattus norvegicus [3], the inhibition result is “inactive”.
Consider `COc1cccc(C(O)CNCCCCCCNCCSSCCNCCCCCCNCC(O)c2cccc(OC)c2)c1` (stereo not given), for which, in assay [1], the inhibition came out at 91%.
In assay [1], `Nc1ccccc1CNCCCCCCNCCSSCCNCCCCCCNCc1ccccc1N` showed an inhibition of 79%.
`c1ccc2c(c1)CN(CCCCCCNCCSSCCNCCCCCCN1CNc3ccccc3C1)CN2` yielded an inhibition in assay [1] of 89%.
With `CN(CCCCCCN1CNc2ccccc2C1)CCSSCCN(C)CCCCCCN1CNc2ccccc2C1`, at 100 µM the inhibition in the assay filed under Rattus norvegicus [2] was 6%. The inhibition result in the assay filed under Rattus norvegicus [3] was “inactive”.
In the same order, the values of `c1ccc2c(CNCCCCCCNCCSSCCNCCCCCCNCc3c[nH]c4ccccc34)c[nH]c2c1` are 46% and “inactive”.
Taken in the same sequence, the figures for `c1cc2c(cc1COCCCCCCNCCSSCCNCCCCCCOCc1ccc3c(c1)OCO3)OCO2` were 45% and “inactive”.
`c1ccc(CNCCSSCCNCc2ccccc2)cc1` registered an inhibition at 100 µM in the assay listed under Rattus norvegicus [2] of 48%. For the same compound, in assay [1], the inhibition worked out at 12%.
